Results as given in ChEMBL document CHEMBL5038590, “Discovery of G Protein-Biased Ligands against 5-HT7R” (J Med Chem, 2021).

Tests used:
[1] = target: T1, 5-hydroxytryptamine receptor 7 (Homo sapiens, UniProt P34969); assay: Displacement of [3H] D-lysergic acid diethylamide from 5-HT7R (unknown origin) transfected in HEK293 cells incubated for 1.5 hrs by microbeta scintillation counter analysis; format: cell-based
[2] = target: T1, 5-hydroxytryptamine receptor 7; assay: Agonist activity at 5-HT7R (unknown origin) transfected in HEK293 cells expressing tTA-dependent luciferase reporter and beta arrestin 2-TEV fusion gene assessed as beta arrestin recruitment incubated for 22 hrs by Tango assay; format: functional, cell-based
[3] = target: T2, 5-hydroxytryptamine receptor 1A (Homo sapiens, UniProt P08908); assay: Binding affinity to 5-HT1AR (unknown origin)
T2 sequence (P08908 whole entry): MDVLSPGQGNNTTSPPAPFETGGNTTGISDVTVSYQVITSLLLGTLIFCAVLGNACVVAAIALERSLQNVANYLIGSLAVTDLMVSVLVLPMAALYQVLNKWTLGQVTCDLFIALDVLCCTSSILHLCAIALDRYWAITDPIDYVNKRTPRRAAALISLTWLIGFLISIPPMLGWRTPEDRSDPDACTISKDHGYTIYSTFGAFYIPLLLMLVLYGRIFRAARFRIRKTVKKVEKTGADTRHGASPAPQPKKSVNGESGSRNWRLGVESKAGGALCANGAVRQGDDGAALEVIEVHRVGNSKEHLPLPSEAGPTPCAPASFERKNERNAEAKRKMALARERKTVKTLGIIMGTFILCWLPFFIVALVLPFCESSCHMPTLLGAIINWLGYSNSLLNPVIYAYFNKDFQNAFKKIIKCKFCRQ
Procedure, shortened: (§1)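 Run by the NIMH Psychoactive Drug Screening Program as competition radioligand binding on crude membranes of cells expressing the recombinant receptor. Eleven dilutions (0.05 nM–50 μM, prepared at 5× assay concentration) were made in 50 mM Tris-HCl, 10 mM MgCl₂, 1 mM EDTA, pH 7.4. Incubation was 1.5 h at rt in the dark, followed by GF/B filtration (0.3% PEI) and scintillation counting. IC₅₀ was converted to Ki; at least triplicate.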

[4] = target: 5-hydroxytryptamine receptor 1B (Homo sapiens, UniProt P28222); assay: Binding affinity to 5-HT1BR (unknown origin); procedure, shortened: as §1
Sequence of 5-hydroxytryptamine receptor 1B (P28222 whole entry): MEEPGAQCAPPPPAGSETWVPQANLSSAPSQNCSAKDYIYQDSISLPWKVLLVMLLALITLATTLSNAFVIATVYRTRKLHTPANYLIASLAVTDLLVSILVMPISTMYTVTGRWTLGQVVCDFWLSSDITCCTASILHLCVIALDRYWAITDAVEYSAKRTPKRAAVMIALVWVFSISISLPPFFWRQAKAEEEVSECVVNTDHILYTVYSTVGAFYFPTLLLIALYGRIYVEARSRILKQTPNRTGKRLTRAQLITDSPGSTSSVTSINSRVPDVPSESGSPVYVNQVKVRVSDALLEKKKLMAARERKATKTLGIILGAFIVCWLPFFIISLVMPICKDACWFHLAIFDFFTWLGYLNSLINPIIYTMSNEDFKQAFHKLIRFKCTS

[5] = target: 5-hydroxytryptamine receptor 1D (Homo sapiens, UniProt P28221); assay: Binding affinity to 5-HT1DR (unknown origin); procedure, shortened: as §1
Sequence of 5-hydroxytryptamine receptor 1D (P28221 whole entry): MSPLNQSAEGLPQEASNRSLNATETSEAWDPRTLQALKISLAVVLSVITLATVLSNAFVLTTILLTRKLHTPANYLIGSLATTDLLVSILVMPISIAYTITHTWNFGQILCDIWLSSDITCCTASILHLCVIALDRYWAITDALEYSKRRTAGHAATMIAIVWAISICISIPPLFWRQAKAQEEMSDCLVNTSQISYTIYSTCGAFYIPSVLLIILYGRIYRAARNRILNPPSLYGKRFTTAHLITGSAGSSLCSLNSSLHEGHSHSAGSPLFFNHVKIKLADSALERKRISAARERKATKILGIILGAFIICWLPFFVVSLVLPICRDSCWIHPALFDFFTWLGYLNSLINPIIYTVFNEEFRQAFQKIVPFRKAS

[6] = target: 5-hydroxytryptamine receptor 1E (Homo sapiens, UniProt P28566); assay: Binding affinity to 5-HT1ER (unknown origin); procedure, shortened: as §1
Sequence of 5-hydroxytryptamine receptor 1E (P28566 whole entry): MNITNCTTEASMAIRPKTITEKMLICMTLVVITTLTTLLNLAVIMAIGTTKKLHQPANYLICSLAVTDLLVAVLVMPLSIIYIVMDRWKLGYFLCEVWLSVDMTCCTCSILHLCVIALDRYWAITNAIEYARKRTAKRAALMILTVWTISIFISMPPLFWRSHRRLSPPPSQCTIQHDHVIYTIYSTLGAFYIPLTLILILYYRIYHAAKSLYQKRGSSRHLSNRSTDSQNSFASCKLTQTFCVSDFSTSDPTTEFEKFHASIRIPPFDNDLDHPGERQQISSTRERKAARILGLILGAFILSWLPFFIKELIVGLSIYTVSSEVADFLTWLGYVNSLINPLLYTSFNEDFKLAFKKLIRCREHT

[7] = target: 5-hydroxytryptamine receptor 2A (Homo sapiens, UniProt P28223); assay: Binding affinity to 5-HT2AR (unknown origin); procedure, shortened: as §1
Sequence of 5-hydroxytryptamine receptor 2A (P28223 whole entry): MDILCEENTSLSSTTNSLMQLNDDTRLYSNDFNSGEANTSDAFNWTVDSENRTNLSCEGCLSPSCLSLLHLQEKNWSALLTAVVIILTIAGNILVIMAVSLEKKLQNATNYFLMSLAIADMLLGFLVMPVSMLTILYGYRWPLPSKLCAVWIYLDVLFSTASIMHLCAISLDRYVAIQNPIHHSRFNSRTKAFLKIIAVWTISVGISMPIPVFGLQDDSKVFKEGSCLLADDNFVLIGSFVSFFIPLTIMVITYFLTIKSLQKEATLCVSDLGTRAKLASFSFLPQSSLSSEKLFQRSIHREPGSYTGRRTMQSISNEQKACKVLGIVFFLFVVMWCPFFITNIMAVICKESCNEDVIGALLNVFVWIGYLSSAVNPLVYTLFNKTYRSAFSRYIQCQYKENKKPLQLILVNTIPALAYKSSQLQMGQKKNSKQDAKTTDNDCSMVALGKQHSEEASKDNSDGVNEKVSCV

[8] = target: 5-hydroxytryptamine receptor 2B (Homo sapiens, UniProt P41595); assay: Binding affinity to 5-HT2BR (unknown origin); procedure, shortened: as §1
Sequence of 5-hydroxytryptamine receptor 2B (P41595 whole entry): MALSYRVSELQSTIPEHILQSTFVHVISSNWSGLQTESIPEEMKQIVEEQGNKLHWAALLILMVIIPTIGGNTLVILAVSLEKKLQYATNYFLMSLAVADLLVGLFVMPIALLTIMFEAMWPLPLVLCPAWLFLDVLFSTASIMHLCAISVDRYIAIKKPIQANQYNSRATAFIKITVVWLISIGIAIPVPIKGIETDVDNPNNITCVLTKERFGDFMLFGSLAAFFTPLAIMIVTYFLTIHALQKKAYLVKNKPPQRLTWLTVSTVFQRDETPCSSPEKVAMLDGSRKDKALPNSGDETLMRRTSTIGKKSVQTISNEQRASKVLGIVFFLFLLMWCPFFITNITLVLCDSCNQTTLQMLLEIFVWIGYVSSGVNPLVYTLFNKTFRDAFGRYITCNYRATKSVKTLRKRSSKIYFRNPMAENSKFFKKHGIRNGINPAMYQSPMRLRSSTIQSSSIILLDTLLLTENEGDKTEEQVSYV

[9] = target: T3, 5-hydroxytryptamine receptor 2C (Homo sapiens, UniProt P28335); assay: Binding affinity to 5-HT2CR (unknown origin); procedure, shortened: as §1
T3 sequence (P28335 whole entry): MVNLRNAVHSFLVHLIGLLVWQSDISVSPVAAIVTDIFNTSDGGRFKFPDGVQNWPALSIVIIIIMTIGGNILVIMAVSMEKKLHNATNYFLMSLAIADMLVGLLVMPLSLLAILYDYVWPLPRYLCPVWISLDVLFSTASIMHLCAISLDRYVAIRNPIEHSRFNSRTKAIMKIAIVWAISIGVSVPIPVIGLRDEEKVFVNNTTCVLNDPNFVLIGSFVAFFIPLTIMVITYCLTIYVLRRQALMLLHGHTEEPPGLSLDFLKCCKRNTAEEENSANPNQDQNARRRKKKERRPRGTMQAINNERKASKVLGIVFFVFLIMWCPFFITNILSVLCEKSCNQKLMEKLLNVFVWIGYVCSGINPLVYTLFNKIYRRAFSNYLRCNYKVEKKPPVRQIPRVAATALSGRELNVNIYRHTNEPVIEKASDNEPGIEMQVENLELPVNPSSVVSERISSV

[10] = target: T4, 5-hydroxytryptamine receptor 3A (Homo sapiens, UniProt P46098); assay: Binding affinity to 5-HT3R (unknown origin); procedure, shortened: as §1
T4 sequence (P46098 whole entry): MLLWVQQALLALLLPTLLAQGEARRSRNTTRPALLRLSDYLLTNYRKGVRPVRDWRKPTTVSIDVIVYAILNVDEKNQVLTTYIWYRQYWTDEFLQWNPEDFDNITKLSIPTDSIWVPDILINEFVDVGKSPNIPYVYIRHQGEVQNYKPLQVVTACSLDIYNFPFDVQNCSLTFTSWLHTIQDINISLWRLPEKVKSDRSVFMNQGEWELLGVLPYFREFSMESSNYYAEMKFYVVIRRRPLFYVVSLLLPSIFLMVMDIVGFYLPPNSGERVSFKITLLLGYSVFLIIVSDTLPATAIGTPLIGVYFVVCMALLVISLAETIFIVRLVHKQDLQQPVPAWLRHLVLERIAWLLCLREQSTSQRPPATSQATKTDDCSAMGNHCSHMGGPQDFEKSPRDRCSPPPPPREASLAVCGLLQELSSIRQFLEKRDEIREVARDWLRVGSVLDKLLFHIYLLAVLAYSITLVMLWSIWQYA

[11] = target: 5-hydroxytryptamine receptor 5A (Homo sapiens, UniProt P47898); assay: Binding affinity to 5-HT5AR (unknown origin); procedure, shortened: as §1
Sequence of 5-hydroxytryptamine receptor 5A (P47898 whole entry): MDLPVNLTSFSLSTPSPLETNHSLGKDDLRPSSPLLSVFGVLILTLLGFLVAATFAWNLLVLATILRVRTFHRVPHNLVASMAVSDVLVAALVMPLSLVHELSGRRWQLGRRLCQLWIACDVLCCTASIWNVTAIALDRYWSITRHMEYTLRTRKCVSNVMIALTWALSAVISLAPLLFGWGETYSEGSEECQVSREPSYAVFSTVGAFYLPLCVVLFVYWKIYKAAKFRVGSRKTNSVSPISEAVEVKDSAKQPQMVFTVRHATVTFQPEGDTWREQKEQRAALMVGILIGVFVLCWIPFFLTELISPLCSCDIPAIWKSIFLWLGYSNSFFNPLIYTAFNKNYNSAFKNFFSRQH

[12] = target: 5-hydroxytryptamine receptor 6 (Homo sapiens, UniProt P50406); assay: Binding affinity to 5-HT6R (unknown origin); procedure, shortened: as §1
Sequence of 5-hydroxytryptamine receptor 6 (P50406 whole entry): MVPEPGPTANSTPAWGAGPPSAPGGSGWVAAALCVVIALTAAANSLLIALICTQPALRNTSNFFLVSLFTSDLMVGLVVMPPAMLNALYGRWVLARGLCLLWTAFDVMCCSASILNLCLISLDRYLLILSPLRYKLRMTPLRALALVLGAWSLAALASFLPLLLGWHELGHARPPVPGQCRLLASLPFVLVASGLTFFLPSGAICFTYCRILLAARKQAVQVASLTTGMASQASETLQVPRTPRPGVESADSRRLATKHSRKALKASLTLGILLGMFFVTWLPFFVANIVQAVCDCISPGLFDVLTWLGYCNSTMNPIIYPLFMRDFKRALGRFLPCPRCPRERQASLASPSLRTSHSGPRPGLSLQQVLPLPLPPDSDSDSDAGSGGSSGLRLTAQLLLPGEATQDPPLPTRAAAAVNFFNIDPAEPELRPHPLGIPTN

[13] = target: T1, 5-hydroxytryptamine receptor 7
Mus musculus [14] = assay: Effect on wild type mouse assessed as time taken for duration of self grooming at 30 mg/kg, ip after 30 mins under 40 lux lighting (reference value: 43.7 +/- 10.8 sec); format: functional; settings: 0.5 h
Mus musculus [15] = assay: Effect on shank3-/- mouse model of autism spectrum disorder assessed as time taken for duration of self grooming at 30 mg/kg, ip after 30 mins under 40 lux lighting (reference value: 224 +/- 47.4 sec); format: functional; settings: 0.5 h

T1 sequence (P34969 whole entry, the tested form may be a part): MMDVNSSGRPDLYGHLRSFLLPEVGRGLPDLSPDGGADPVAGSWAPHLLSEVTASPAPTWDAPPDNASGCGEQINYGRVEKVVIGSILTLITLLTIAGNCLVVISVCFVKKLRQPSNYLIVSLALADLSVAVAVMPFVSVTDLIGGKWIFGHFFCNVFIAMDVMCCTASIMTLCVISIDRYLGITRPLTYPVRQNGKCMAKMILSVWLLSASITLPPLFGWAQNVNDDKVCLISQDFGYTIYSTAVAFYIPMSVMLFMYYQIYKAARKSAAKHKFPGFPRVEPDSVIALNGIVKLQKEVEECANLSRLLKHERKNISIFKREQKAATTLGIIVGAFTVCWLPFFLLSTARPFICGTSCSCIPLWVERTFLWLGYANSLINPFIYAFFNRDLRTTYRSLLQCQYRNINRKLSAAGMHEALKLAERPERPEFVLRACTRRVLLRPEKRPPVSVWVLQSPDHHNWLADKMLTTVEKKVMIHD

Row | Compound | Ki ([1]; read-out: Ki) | EC50 ([2]; hek293) | Ki [3] | Ki [4] | Ki [5] | Ki [6] | Ki [7] | Ki [8] | Ki [9] | Ki [10] | Ki [11] | Ki [12] | EC50 [13] | EC50 ([2]; read-out: EC50) | Ki ([1]; read-out: pKi (converted)) | Time (Mus musculus [14]) | Time (Mus musculus [15])
1 | CCN(CC)CCc1ccc(Cl)c(-c2ccccc2OC)c1 | 25 nM | Not Active | 84 nM | 160 nM | 8.4 nM | 6700 nM | 680 nM | 320 nM | > 10000 nM | > 10000 nM | 2100 nM | > 10000 nM | 1900 nM | – | – | – | –
2 | CCCNCc1ccc(Cl)c(-c2ccccc2OC)c1 | – | – | 420 nM | 640 nM | 220 nM | > 10000 nM | 670 nM | 12 nM | 200 nM | > 10000 nM | 120 nM | 3500 nM | – | – | – | – | –
3 | CCN(CC)Cc1ccc(Cl)c(-c2ccccc2OC)c1 | 110 nM | Not Active | 1700 nM | > 10000 nM | > 10000 nM | > 10000 nM | > 10000 nM | 67 nM | 820 nM | > 10000 nM | 230 nM | 2000 nM | – | – | – | – | –
4 | CCCN(CCC)CCc1ccc(Cl)c(-c2ccccc2OC)c1 | 20 nM | Not Active | 65 nM | 160 nM | 38 nM | > 10000 nM | 1200 nM | 230 nM | > 10000 nM | > 10000 nM | 2900 nM | > 10000 nM | 1400 nM | – | – | – | –
5 | CCCCNCc1ccc(Cl)c(-c2ccccc2OC)c1 | 52 nM | Not Active | – | > 10000 nM | 2000 nM | > 10000 nM | 280 nM | 15 nM | 310 nM | > 10000 nM | 360 nM | 240 nM | – | – | – | – | –
6 | CNCc1ccc(Cl)c(-c2ccccc2OC)c1 | – | – | 1700 nM | 1200 nM | 1200 nM | 2400 nM | 380 nM | 13 nM | 200 nM | > 10000 nM | 420 nM | 1300 nM | 460 nM | 150 nM | – | – | –
7 | CNCCc1ccc(Cl)c(-c2ccccc2OC)c1 | 1.6 nM | – | 280 nM | 84 nM | 3.3 nM | 180 nM | 170 nM | 69 nM | > 10000 nM | > 10000 nM | 910 nM | 740 nM | 73 nM | 71 nM | – | – | –
8 | COc1ccccc1-c1cc(CN(C)C)ccc1Cl | – | – | 2100 nM | 830 nM | 1300 nM | 4100 nM | 360 nM | 11 nM | 270 nM | 1000 nM | 220 nM | 440 nM | 1100 nM | 480 nM | 20 nM | – | –
9 | CCCN(CCC)Cc1ccc(Cl)c(-c2ccccc2OC)c1 | > 10000 nM | Not Active | 400 nM | > 10000 nM | > 10000 nM | > 10000 nM | > 10000 nM | 80 nM | 2600 nM | > 10000 nM | > 10000 nM | > 10000 nM | – | – | – | – | –
10 | COc1ccccc1-c1cc(CCN(C)C)ccc1Cl | 2.5 nM | – | 280 nM | 74 nM | 86 nM | 2200 nM | 250 nM | 280 nM | > 10000 nM | > 10000 nM | 380 nM | 1000 nM | 84 nM | 56 nM | – | – | –
11 | COc1ccccc1-c1cc(C2CCNC2)ccc1Cl (stereo not drawn) | – | – | 96 nM | 410 nM | 3.4 nM | 770 nM | 340 nM | 50 nM | > 10000 nM | 590 nM | 970 nM | 400 nM | – | – | – | – | –
12 | CCCCNCCc1ccc(Cl)c(-c2ccccc2OC)c1.Cl | 64 nM | Not Active | 220 nM | 280 nM | 110 nM | > 10000 nM | 570 nM | 130 nM | > 10000 nM | > 10000 nM | 2400 nM | > 10000 nM | – | – | – | – | –
13 | CC1CCN(CC[C@H]2CCCN2S(=O)(=O)c2cccc(O)c2)CC1 | – | – | – | – | – | – | – | – | – | – | – | – | – | – | – | 29.3 s | 181 s
14 | COc1ccccc1-c1cc(C2CCN(C)C2)ccc1Cl (stereo not drawn) | – | – | 200 nM | 12 nM | 19 nM | 4100 nM | 1200 nM | 170 nM | 920 nM | 420 nM | 1000 nM | > 10000 nM | – | – | – | – | –
15 | Cc1nn(C)c(C)c1-c1cccc(CCN(C)C)c1 | 1.3 nM | – | – | – | – | – | – | – | – | – | – | – | 83 nM | 21 nM | – | – | –
16 | CCNCc1ccc(Cl)c(-c2ccccc2OC)c1 | – | – | 840 nM | 210 nM | 220 nM | > 10000 nM | 910 nM | 19 nM | 45 nM | > 10000 nM | 1800 nM | 1400 nM | – | – | – | – | –
17 | CCCNCCc1ccc(Cl)c(-c2ccccc2OC)c1.Cl | 8.7 nM | Not Active | 140 nM | 250 nM | 41 nM | > 10000 nM | 600 nM | 170 nM | > 10000 nM | > 10000 nM | 240 nM | > 10000 nM | 1000 nM | – | 8.51 nM | – | –
